ChEMBL document CHEMBL1141651, “Discovery of a potent, selective, and orally active proteasome inhibitor for the treatment of cancer” (J Med Chem, 2008)
Active and inactive are the calls of the source. The rule behind the calls is not given here.

How the values were obtained:
[1] = Inhibition of chymotrypsin-like activity of human 20S proteasome in Molt4 cells; type: cell-based; settings: molt-4
How it was run: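 Intact human leukemia Molt-4 cells were given the cell-permeable fluorogenic chymotrypsin-like substrate MeOSuc-FLF-AFC, so the read-out also reflects inhibitor cell permeability. Potency is reported as EC50.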

A2780 = assay: Cytotoxicity against human A2780 cells; type: functional, cell-based
How it was run: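 Antiproliferative activity was measured in A2780 ovarian carcinoma cells with a standard colorimetric assay of cell proliferation and viability. Results are expressed as IC50.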

[2] = Inhibition of bovine alpha chymotrypsin; design: species or system Bos taurus
[3] = Inhibition of chymotrypsin-like activity of human erythrocyte 20S proteasome
How it was run: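 Isolated 20S proteasome purified from human erythrocytes was tested in a fluorimetric kinetic assay of chymotrypsin-like activity. Potency is reported as IC50.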

[4] = Metabolic stability in mouse liver microsomes; type: ADME, Microsome
[5] = Metabolic stability in human liver microsomes; type: ADME, Microsome
[6] = biological target: Protease (Human immunodeficiency virus 1) (UniProt Q9YQ12); assay: Inhibition of HIV1 protease at 10 uM
[7] = biological target: Pro-cathepsin H (Homo sapiens) (UniProt P09668); assay: Inhibition of human cathepsin H at 10 uM
[8] = biological target: Prothrombin (Homo sapiens) (UniProt P00734); assay: Inhibition of human thrombin at 10 uM
[9] = Metabolic stability in rat liver microsomes; type: ADME, Microsome
Sus scrofa [10] = species on record: Sus scrofa; assay: Inhibition of pig pepsin at 10 uM
[11] = biological target: Procathepsin L (Homo sapiens) (UniProt P07711); assay: Inhibition of human cathepsin L at 10 uM
[12] = biological target: Dipeptidyl peptidase 4 (Homo sapiens) (UniProt P27487); assay: Inhibition of human DPP4 at 10 uM
[13] = Half life in CD1 mouse at 4 mg/kg, po; type: ADME, organism-based; design: dose 4 mg/kg, route oral; settings: in vivo
How it was run: (§1)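 Female Sprague–Dawley rats and CD-1 mice each received a single iv or oral (po) dose. Terminal half-life and systemic clearance were estimated from plasma exposure over time, alongside AUC0→∞, Vss and absolute oral bioavailability.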

Caspase-2 (Homo sapiens) = Caspase-2 (Homo sapiens) (UniProt P42575); assay: Inhibition of human caspase 2 at 10 uM
[14] = biological target: Dipeptidyl peptidase 1 (Bos taurus) (UniProt Q3ZCJ8); assay: Inhibition of bovine cathepsin C at 10 uM
Caspase-3 (Homo sapiens) = Caspase-3 (Homo sapiens) (UniProt P42574); assay: Inhibition of human caspase 3 at 10 uM
Cathepsin G = Cathepsin G (Homo sapiens, UniProt P08311); assay: Inhibition of human cathepsin G
Chymase = Chymase (Homo sapiens, UniProt P23946); assay: Inhibition of human chymase
Sequence of Chymase (P23946 whole entry): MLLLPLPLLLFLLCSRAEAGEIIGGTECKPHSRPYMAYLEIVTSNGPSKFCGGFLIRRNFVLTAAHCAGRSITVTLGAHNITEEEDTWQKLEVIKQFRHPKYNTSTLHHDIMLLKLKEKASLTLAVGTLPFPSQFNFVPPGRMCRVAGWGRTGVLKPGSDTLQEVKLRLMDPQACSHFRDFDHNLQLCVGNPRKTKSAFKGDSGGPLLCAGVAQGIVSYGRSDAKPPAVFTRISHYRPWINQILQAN

[15] = biological target: Neprilysin (Homo sapiens) (UniProt P08473); assay: Inhibition of human NEP at 10 uM
Caspase-7 (Homo sapiens) = Caspase-7 (Homo sapiens) (UniProt P55210); assay: Inhibition of human caspase 7 at 10 uM
Sequence of Caspase-7 (Homo sapiens) (P55210 24-198 limits assumed): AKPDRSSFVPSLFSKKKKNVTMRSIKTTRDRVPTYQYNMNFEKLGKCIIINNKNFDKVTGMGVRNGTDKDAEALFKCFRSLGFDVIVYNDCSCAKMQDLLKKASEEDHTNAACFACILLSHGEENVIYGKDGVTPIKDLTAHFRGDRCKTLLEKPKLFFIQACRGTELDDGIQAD
Sequence of Caspase-7 (Homo sapiens) (P55210 207-303 limits assumed): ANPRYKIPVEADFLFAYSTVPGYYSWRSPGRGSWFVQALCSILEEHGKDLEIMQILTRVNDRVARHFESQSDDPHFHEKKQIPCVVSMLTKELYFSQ

[16] = biological target: Neutrophil elastase (Homo sapiens) (UniProt P08246); assay: Inhibition of human neutrophil elastase 2 at 10 uM
[17] = Protein binding in mouse plasma; type: ADME, cell-free; settings: read-out: PPB (converted)
[18] = biological target: Coagulation factor VII (Homo sapiens) (UniProt P08709); assay: Inhibition of human factor 7a at 10 uM
[19] = biological target: Cathepsin S (Homo sapiens) (UniProt P25774); assay: Inhibition of human cathepsin S at 10 uM
[20] = Protein binding in dog plasma; type: ADME, cell-free, Canis lupus familiaris; settings: read-out: PPB (converted)
[21] = biological target: Macrophage metalloelastase (Homo sapiens) (UniProt P39900); assay: Inhibition of human MMP12 at 10 uM
Sequence of Macrophage metalloelastase (Homo sapiens) (P39900 106-470 limits assumed): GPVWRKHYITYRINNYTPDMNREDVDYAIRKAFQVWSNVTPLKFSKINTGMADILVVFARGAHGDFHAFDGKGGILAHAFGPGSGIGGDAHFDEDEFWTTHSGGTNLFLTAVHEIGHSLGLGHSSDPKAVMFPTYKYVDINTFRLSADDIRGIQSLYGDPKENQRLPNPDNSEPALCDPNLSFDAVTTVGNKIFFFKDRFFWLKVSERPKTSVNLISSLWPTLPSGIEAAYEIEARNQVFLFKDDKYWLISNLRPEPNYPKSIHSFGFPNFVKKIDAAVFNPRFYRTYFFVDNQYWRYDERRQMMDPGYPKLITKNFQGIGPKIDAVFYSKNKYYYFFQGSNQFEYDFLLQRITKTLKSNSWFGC

[22] = biological target: Plasminogen (Homo sapiens) (UniProt P00747); assay: Inhibition of human plasmin at 10 uM
Sequence of Plasminogen (Homo sapiens) (P00747 97-580 limits assumed): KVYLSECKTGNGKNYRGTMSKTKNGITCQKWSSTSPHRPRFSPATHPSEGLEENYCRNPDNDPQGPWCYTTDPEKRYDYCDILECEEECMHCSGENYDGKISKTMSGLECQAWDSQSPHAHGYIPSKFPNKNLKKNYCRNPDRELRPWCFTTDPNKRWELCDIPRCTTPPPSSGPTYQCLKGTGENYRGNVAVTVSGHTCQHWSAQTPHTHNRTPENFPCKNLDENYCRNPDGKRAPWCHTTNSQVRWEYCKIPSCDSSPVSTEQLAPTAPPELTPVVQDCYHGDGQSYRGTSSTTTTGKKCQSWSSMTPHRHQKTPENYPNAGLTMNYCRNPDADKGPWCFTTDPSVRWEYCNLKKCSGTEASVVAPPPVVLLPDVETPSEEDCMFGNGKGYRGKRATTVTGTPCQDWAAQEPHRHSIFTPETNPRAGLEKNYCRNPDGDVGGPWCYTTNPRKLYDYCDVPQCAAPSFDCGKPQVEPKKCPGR
Sequence of Plasminogen (Homo sapiens) (P00747 581-810 limits assumed): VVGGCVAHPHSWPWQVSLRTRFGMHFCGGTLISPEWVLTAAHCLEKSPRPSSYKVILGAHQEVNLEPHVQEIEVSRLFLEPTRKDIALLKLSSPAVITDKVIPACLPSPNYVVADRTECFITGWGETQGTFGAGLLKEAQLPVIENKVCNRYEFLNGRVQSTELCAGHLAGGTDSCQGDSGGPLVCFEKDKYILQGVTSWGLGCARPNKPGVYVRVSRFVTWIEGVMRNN

[23] = Volume of distribution at steady state in CD1 mouse at 0.8 mg/kg, iv; type: ADME, organism-based; design: dose 0.8 mg/kg, route intravenous; settings: in vivo, read-out: Vdss
How it was run: (§2)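 Single-dose pharmacokinetics after iv or oral administration in female Sprague–Dawley rats and in CD-1 mice; plasma exposure (AUC0–∞) used to derive steady-state volume of distribution, clearance, terminal half-life and absolute oral bioavailability.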

[24] = AUC (0 to infinity) in CD1 mouse at 0.8 mg/kg, iv; type: ADME, organism-based; design: time infinity, dose 0.8 mg/kg, route intravenous; settings: plasma
How it was run: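 CD-1 mice received a single dose by the iv or oral route. AUC from 0 to infinity was reported with terminal half-life, Vss, clearance and absolute oral bioavailability.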

[25] = biological target: Cathepsin G (Homo sapiens) (UniProt P08311); assay: Inhibition of human cathepsin G at 10 uM
[26] = biological target: Calpain-1 catalytic subunit (Homo sapiens) (UniProt P07384); assay: Inhibition of human calpain 1 at 10 uM
Caspase-9 (Homo sapiens) = Caspase-9 (Homo sapiens) (UniProt P55211); assay: Inhibition of human caspase 9 at 10 uM
Sequence of Caspase-9 (Homo sapiens) (P55211 1-315 limits assumed): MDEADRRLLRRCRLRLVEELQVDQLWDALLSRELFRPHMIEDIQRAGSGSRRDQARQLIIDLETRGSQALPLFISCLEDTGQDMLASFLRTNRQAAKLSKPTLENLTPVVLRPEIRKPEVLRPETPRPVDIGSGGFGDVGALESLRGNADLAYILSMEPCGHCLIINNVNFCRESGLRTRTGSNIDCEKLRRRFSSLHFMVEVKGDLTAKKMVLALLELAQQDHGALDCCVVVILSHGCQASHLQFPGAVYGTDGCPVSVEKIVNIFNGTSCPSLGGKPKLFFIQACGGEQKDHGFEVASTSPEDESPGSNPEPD
Sequence of Caspase-9 (Homo sapiens) (P55211 331-416 limits assumed): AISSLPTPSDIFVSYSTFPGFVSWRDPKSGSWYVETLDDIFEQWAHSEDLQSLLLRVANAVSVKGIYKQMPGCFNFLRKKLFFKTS

[27] = biological target: Cathepsin D (Homo sapiens) (UniProt P07339); assay: Inhibition of human cathepsin D at 10 uM
[28] = biological target: Cathepsin Z (Homo sapiens) (UniProt Q9UBR2); assay: Inhibition of human cathepsin Z at 10 uM
Sequence of Cathepsin Z (Homo sapiens) (Q9UBR2 whole entry): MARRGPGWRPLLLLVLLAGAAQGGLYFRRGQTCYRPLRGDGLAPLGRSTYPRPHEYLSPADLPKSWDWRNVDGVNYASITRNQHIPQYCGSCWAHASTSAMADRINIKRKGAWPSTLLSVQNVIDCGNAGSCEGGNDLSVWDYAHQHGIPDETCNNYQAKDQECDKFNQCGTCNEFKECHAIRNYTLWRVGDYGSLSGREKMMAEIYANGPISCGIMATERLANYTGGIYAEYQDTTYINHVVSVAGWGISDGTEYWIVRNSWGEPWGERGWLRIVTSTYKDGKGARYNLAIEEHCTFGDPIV

Sus scrofa [29] = species on record: Sus scrofa; assay: Inhibition of pig pancreatic elastase 1 at 10 uM
[30] = biological target: Plasma kallikrein (Homo sapiens) (UniProt P03952); assay: Inhibition of human plasma kallikrein at 10 uM
[31] = biological target: Cathepsin E (Homo sapiens) (UniProt P14091); assay: Inhibition of human cathepsin E at 10 uM
[32] = Inhibition of bacterial prolyl oligopeptidase at 10 uM
[33] = biological target: Tissue-type plasminogen activator (Homo sapiens) (UniProt P00750); assay: Inhibition of human TPA at 10 uM
Sequence of Tissue-type plasminogen activator (Homo sapiens) (P00750 36-562 limits assumed): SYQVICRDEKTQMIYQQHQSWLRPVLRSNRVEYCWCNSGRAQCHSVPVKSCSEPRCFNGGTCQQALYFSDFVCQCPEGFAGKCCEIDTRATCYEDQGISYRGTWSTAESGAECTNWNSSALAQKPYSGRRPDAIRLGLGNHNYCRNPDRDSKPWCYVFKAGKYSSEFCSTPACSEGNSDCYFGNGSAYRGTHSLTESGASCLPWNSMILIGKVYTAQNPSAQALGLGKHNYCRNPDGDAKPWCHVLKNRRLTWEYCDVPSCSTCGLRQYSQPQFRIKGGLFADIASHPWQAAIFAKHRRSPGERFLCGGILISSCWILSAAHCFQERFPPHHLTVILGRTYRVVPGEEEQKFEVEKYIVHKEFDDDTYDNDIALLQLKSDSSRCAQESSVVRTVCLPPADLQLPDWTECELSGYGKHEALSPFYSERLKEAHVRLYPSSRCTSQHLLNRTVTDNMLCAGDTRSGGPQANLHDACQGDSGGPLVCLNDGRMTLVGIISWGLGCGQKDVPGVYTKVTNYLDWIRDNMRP

Renin (Homo sapiens) = Renin (Homo sapiens) (UniProt P00797); assay: Inhibition of human renin at 10 uM
[34] = biological target: Stromelysin-1 (Homo sapiens) (UniProt P08254); assay: Inhibition of human MMP3 at 10 uM
Sequence of Stromelysin-1 (Homo sapiens) (P08254 100-477 limits assumed): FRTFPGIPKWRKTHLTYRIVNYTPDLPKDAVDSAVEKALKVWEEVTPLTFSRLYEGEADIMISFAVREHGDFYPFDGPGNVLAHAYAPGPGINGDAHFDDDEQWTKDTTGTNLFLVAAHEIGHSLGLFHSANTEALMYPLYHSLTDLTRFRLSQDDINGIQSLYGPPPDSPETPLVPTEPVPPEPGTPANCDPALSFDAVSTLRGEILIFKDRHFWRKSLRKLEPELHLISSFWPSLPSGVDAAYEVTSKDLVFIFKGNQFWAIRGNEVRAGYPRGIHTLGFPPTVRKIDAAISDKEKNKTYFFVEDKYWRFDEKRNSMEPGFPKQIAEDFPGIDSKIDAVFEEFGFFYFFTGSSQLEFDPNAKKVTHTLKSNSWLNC

Mus musculus = assay: Inhibition of 20S proteasome beta5beta1 subunit binding in human RPMI 8226 cells xenografted mouse; type: functional, organism-based
[35] = AUC (0 to infinity) in CD1 mouse at 4 mg/kg, po; type: ADME, organism-based; design: time infinity, dose 4 mg/kg, route oral; settings: plasma
[36] = Protein binding in rat plasma; type: ADME, cell-free; settings: read-out: PPB (converted)
Trypsin (Homo sapiens) = Trypsin (Homo sapiens) (UniProt P07477+P07478+P35030); assay: Inhibition of human trypsin at 10 uM; type: protein assay
Homo sapiens [37] = species on record: Homo sapiens; assay: Inhibition of human chymotrypsin at 10 uM
[38] = Clearance in CD1 mouse at 0.8 mg/kg, iv; type: ADME, organism-based; design: dose 0.8 mg/kg, route intravenous; settings: in vivo; how it was run: as §1
[39] = Oral bioavailability in CD1 mouse at 4 mg/kg; type: ADME, organism-based; settings: in vivo; how it was run: as §2
[40] = biological target: Matrilysin (Homo sapiens) (UniProt P09237); assay: Inhibition of human MMP7 at 10 uM
Sequence of Matrilysin (Homo sapiens) (P09237 whole entry): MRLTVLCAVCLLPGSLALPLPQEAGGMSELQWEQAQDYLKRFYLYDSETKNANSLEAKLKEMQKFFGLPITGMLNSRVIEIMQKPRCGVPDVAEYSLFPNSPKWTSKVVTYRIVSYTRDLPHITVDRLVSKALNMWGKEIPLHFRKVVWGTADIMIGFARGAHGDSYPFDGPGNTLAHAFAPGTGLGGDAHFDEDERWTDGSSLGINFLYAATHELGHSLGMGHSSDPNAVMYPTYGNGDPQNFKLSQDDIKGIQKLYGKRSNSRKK

[41] = biological target: Interstitial collagenase (Homo sapiens) (UniProt P03956); assay: Inhibition of human MMP1 at 10 uM
[42] = biological target: Disintegrin and metalloproteinase domain-containing protein 17 (Homo sapiens) (UniProt P78536); assay: Inhibition of human TACE at 10 uM
Sequence of Disintegrin and metalloproteinase domain-containing protein 17 (Homo sapiens) (P78536 whole entry, the tested form may be a part): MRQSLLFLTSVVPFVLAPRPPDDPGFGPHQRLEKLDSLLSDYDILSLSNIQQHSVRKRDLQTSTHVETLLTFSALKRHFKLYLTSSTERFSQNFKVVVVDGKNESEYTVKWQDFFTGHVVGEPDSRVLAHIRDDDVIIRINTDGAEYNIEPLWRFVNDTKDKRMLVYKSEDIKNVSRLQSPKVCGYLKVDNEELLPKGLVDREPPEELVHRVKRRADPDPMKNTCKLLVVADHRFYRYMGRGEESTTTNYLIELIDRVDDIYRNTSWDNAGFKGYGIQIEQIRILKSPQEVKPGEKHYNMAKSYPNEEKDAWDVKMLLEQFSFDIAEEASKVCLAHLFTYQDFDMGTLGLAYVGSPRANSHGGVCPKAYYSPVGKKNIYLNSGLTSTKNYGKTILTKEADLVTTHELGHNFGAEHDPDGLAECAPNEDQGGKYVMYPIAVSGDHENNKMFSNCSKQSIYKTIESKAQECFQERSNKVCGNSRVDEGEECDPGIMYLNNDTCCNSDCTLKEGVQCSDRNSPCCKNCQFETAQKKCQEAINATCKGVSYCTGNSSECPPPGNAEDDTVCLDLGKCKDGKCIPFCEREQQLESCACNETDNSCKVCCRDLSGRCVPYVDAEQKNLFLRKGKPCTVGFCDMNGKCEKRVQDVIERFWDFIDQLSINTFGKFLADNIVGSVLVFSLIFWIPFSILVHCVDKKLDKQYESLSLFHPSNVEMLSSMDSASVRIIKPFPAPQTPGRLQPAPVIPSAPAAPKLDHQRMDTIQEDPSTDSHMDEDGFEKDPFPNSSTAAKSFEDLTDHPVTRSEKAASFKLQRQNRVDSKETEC

[43] = biological target: Neutrophil collagenase (Homo sapiens) (UniProt P22894); assay: Inhibition of human MMP8 at 10 uM
[44] = biological target: Coagulation factor X (Homo sapiens) (UniProt P00742); assay: Inhibition of human factor 10a at 10 uM
[45] = biological target: Endothelin-converting enzyme 1 (Homo sapiens) (UniProt P42892); assay: Inhibition of human ECE1 at 10 uM
Chymase (Homo sapiens) = Chymase (Homo sapiens) (UniProt P23946); assay: Inhibition of human chymase at 10 uM
Sequence of Chymase (Homo sapiens) (P23946 whole entry): as the sequence (P23946 whole entry) above

Homo sapiens [46] = species on record: Homo sapiens; assay: Inhibition of human tryptase at 10 uM
[47] = Metabolic stability in dog liver microsomes; type: ADME, Canis lupus familiaris, Microsome
[48] = Inhibition of human chymotrypsin
How it was run: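 Cross-reactivity was tested against human pancreas α-chymotrypsin using a fluorogenic specific substrate. Results are expressed as IC50.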

Caspase-1 (Homo sapiens) = Caspase-1 (Homo sapiens) (UniProt P29466); assay: Inhibition of human caspase 1 at 10 uM
Sequence of Caspase-1 (Homo sapiens) (P29466 120-297 limits assumed): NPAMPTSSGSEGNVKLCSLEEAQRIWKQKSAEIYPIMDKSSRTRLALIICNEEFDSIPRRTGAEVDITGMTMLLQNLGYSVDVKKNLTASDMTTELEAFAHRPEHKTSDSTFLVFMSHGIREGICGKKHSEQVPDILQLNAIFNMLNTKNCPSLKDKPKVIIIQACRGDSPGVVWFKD
Sequence of Caspase-1 (Homo sapiens) (P29466 317-404 limits assumed): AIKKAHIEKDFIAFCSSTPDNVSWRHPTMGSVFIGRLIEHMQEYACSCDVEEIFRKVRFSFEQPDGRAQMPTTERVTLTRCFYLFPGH

[49] = biological target: 72 kDa type IV collagenase (Homo sapiens) (UniProt P08253); assay: Inhibition of human MMP2 at 10 uM
[50] = Half life in CD1 mouse at 0.8 mg/kg, iv; type: ADME, organism-based; design: dose 0.8 mg/kg, route intravenous; settings: in vivo; how it was run: as §1
Caspase-8 (Homo sapiens) = Caspase-8 (Homo sapiens) (UniProt Q14790); assay: Inhibition of human caspase 8 at 10 uM

CC(C)C[C@H](NC(=O)[C@@H](NC(=O)c1cnc(-c2ccccc2)cn1)[C@@H](C)O)B(O)O
EC50 [1]: 21 nM
IC50 (A2780): 8.2 nM
IC50 [2]: 270 nM
IC50 [3]: 1.8 nM

CC(C)C[C@H](NC(=O)[C@@H](NC(=O)c1cc(-c2ccccc2)ccn1)[C@@H](C)O)B(O)O
EC50 [1]: 18.6 nM
IC50 (A2780): 5.1 nM
IC50 [2]: 290 nM
IC50 [3]: 2 nM

CC(C)C[C@H](NC(=O)[C@@H](NC(=O)c1ccc2ccccc2c1)[C@@H](C)O)B(O)O
EC50 [1]: 27 nM
IC50 (A2780): 5.3 nM
IC50 [2]: 500 nM
IC50 [3]: 1.6 nM

CC(C)C[C@H](NC(=O)[C@@H](NC(=O)c1cncc(-c2ccccc2)n1)[C@@H](C)O)B(O)O
EC50 [1]: 27 nM
IC50 (A2780): 9.8 nM
IC50 [2]: 280 nM
IC50 [3]: 2.3 nM

CC(C)C[C@H](NC(=O)[C@@H](NC(=O)c1cccc(-c2ccccc2)c1)[C@@H](C)O)B(O)O
EC50 [1]: 16.9 nM
IC50 (A2780): 4.8 nM
IC50 [2]: 900 nM
IC50 [3]: 0.8 nM

CC(C)C[C@H](NC(=O)[C@@H](NC(=O)c1ccc(-c2ccccc2)cc1)[C@@H](C)O)B(O)O
EC50 [1]: 21 nM
IC50 (A2780): 4.9 nM
IC50 [2]: 600 nM
IC50 [3]: 0.9 nM

CC(C)C[C@H](NC(=O)[C@@H](NC(=O)c1ccc2ccccc2n1)[C@@H](C)O)B(O)O
EC50 [1]: 32 nM
IC50 (A2780): 20.9 nM
IC50 [2]: 1300 nM
IC50 [3]: 6.8 nM

CC(C)C[C@H](NC(=O)[C@@H](NC(=O)c1ncccc1-c1ccccc1)[C@@H](C)O)B(O)O
EC50 [1]: 13000 nM
IC50 [2]: 460 nM
IC50 [3]: 8.8 nM

CC(C)C[C@H](NC(=O)[C@@H](NC(=O)c1csc(-c2ccccc2)n1)[C@@H](C)O)B(O)O
EC50 [1]: 16 nM
IC50 (A2780): 28 nM
IC50 [2]: 590 nM
IC50 [3]: 4.6 nM

CC(C)C[C@H](NC(=O)[C@@H](NC(=O)c1cnccn1)[C@@H](C)O)B(O)O
EC50 [1]: 1350 nM
IC50 [3]: 42 nM

CC(C)C[C@H](NC(=O)[C@H](Cc1ccccc1)NC(=O)c1cnccn1)B(O)O [BORTEZOMIB]
half-life [4]: 21 min
half-life [5]: 37 min
inhibition [6]: -2%
inhibition [7]: 8%
inhibition [8]: 2%
half-life [9]: 16 min
inhibition (Sus scrofa [10]): 8%
inhibition [11]: 50%
inhibition [12]: 1%
half-life [13]: 70 h
inhibition (Caspase-2 (Homo sapiens)): 1%
inhibition [14]: 5%
inhibition (Caspase-3 (Homo sapiens)): 2%
IC50 (Cathepsin G): 520 nM
IC50 (Chymase): 1190 nM
inhibition [15]: 9%
EC50 [1]: 21 nM
inhibition (Caspase-7 (Homo sapiens)): 1%
inhibition [16]: 27%
fraction unbound [17]: 0.049
inhibition [18]: 4%
inhibition [19]: 48%
fraction unbound [20]: 0.058
inhibition [21]: -7%
inhibition [22]: 22%
Vd [23]: 102 L/kg
AUC(0-inf) [24]: 927 ng·h/mL
inhibition [25]: 96%
inhibition [26]: 0%
inhibition (Caspase-9 (Homo sapiens)): 0%
inhibition [27]: -1%
inhibition [28]: 27%
inhibition (Sus scrofa [29]): -1%
inhibition [30]: 6%
inhibition [31]: -3%
inhibition [32]: 9%
inhibition [33]: 1%
inhibition (Renin (Homo sapiens)): -1%
inhibition [34]: -1%
Activity (Mus musculus): inactive
AUC(0-inf) [35]: 499 ng·h/mL
fraction unbound [36]: 0.069
inhibition (Trypsin (Homo sapiens)): -1%
IC50 (A2780): 1.7 nM
inhibition (Homo sapiens [37]): 86%
clearance [38]: 14.3 mL/min/kg
bioavailability [39]: 11%
inhibition [40]: -6%
inhibition [41]: 6%
inhibition [42]: 2%
inhibition [43]: 3%
inhibition [44]: 4%
inhibition [45]: 26%
IC50 [2]: 500 nM
inhibition (Chymase (Homo sapiens)): 95%
IC50 [3]: 3.8 nM
inhibition (Homo sapiens [46]): 0%
half-life [47]: > 40 min
IC50 [48]: 1220 nM
inhibition (Caspase-1 (Homo sapiens)): 0%
inhibition [49]: -1%
half-life [50]: 98 h
inhibition (Caspase-8 (Homo sapiens)): -4%
